# RBBP9 inh: blocks human serine hydrolase RBBP9; O75884; recombinant RBBP9, FP-Rh probe fluorescence polarization; inhibition, % at 7.94 µM; hit rate 0.2% among 220,000; AID 1515;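 active = inhibition above the campaign mean of all tested compounds plus 3 SD, cut at about 14% in these data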;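 also: plate controls were DMSO wells with RBBP9 for no effect and wells lacking RBBP9 protein for full effect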
#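 Measured by – fluorescence polarization · Test system – RBBP9 protein · Input – 2.5 µM RBBP9 dispensing solution, before mixing · Measure – percent inhibition from mP, scaled between DMSO and no-protein wells · Benchmarks – DMSO-treated enzyme wells and wells lacking RBBP9 · Times – preincubation 30 min plus labeling 45 min at 25 °C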
# GSTO1 inh: counter-screen for RBBP9 inhibitors: inhibitors of human GSTO1; P78417; recombinant GSTO1, activity-based probe fluorescence polarization; inhibition, % at 5.96 µM; hit rate 1.1% among 300,000;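 active = inhibition above the campaign mean inhibition plus 3 SD, cut at about 35% in these data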;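 also: 0% = GSTO1-1 with DMSO and 100% = wells lacking GSTO1-1 enzyme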
# PAD4 inh: inhibitors of human PAD4; hit rate 0.41% among 330,000; inhibition, % at 6.36 µM; recombinant PAD4, RCA probe fluorescence polarization; Q9UM07;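 active = percent inhibition above a cutoff equal to the mean of all tested compounds plus 3 SD, cut at about 15% in these data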;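 also: 0% = PAD4 with RCA probe and DMSO and 100% = probe without PAD4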
# PRMT1 inh: blocks human protein arginine methyltransferase 1 | Q99873 | recombinant PRMT1, activity-based probe fluorescence polarization | inhibition, % at 2.79 µM | hit rate 1.3% among 370,000 | AID 652257;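 active = inhibition above about 21% made by adding two undisclosed values, limit read from the data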
# SIAE primary: inhibitors of human sialic acid acetylesterase SIAE; AID 1053197; inhibition, % at 9.66 µM; SIAE FP-Rh probe binding, fluorescence polarization; Q9HAT2; hit rate 0.69% among 370,000;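 active = inhibition above a cutoff: mean of compounds within the control limits plus 3 SD of those, cut at about 17% in these data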;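 also: 0% = plate median of compound wells and 100% = probe without SIAE protein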
# Target sequence (Q9HAT2 whole entry, looked up): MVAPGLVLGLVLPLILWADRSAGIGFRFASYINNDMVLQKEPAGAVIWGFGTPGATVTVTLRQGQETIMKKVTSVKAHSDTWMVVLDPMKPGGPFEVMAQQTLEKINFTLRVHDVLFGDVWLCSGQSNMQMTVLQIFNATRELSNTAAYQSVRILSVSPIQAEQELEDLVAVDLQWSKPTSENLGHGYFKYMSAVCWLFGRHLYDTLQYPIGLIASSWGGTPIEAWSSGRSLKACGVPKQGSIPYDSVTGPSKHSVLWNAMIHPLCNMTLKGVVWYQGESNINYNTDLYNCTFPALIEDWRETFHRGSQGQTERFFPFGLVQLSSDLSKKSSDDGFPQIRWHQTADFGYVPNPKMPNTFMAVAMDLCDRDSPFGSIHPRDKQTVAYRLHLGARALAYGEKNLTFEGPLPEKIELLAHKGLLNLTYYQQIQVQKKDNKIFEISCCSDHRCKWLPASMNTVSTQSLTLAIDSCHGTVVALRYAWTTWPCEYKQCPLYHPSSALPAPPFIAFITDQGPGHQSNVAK
# PRMT1 inh conf: confirmation of human PRMT1 inhibitors. shares compounds with PRMT1 inh. recombinant His-PRMT1, activity-based probe fluorescence polarization. inhibition, % at 2.79 µM. hit rate 42% among 3,300;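 active = mean inhibition across replicates above the hit cutoff derived for the earlier primary screen, cut at about 22% in these data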
# * hit, by the source's call; · = no result shown; ! = not confirmed by another sample. An excerpt weighted towards active compounds, which were near 2.7% of everything screened.
SMILES,RBBP9 inh,GSTO1 inh,PAD4 inh,PRMT1 inh,SIAE primary,PRMT1 inh conf
CCOc1cc(CNc2ccc3c(c2)OCCO3)cc(Br)c1OC,-4,8,-6,2,7,·
Cc1ccc(NC(=S)N(CCN(C)C)Cc2cccs2)cc1,2,7,-4,5,2,·
Cc1ccc2nc(-c3ccco3)c(Cc3ccccc3C(F)(F)F)n2c1,·,·,·,33*,-2,19
CCOC(=O)C1=C(C)Nc2ccccc2S1,5,5,1,31*,2,17
CCOc1ccc(N2C(=O)CC(N3CCC(NC(=O)Nc4ccccc4)CC3)C2=O)cc1 (stereo not drawn),-10,-5,0,64*,1,6
CCN1CCN(C(=S)c2ccc(SC)cc2)CC1,-2,1,0,32*,-7,19
COc1ccc(NC(=O)CC2Sc3ncnn3C2=O)cc1 (stereo not drawn),5,-3,2,86*,7,25*
CCOc1ccc(-n2c(SCC(=O)c3ccc4ccccc4c3)nnc2-c2ccco2)cc1,·,·,·,46*,-10,8
COc1cc(Cn2c(N)c(C#N)c3nc4ccccc4nc32)cc(OC)c1,-11,13,-15,1,-7,·
Cc1cc(C)nc(N/N=C/C2=C(N3CCOCC3)C(=C\c3ccc(Cl)cc3)/CC2)n1,-4,3,-8,10,6,·
COc1ccc(/C=C(/C(=O)N2CCCCC2C(=O)O)c2ccc(OC)c(OC)c2)cc1 (stereo not drawn),·,·,-9,-3,15,·
O=C1CCCN1c1ccc(S(=O)(=O)N2CCN(c3ccccc3)CC2)cc1,-1,6,-3,-1,2,·
COc1cc(/C=C2/C(=O)NN(c3cccc(C)c3)C2=O)cc([N+](=O)[O-])c1O,-12,8,-1,32*,1,18
CCOc1cc(/C=C2/NC(=O)N(CC(=O)OC)C2=O)ccc1O,-6,-4,-1,2,6,·
O=C(c1nc2ccccn2c1CNCC1OCCc2ccccc21)N1CCOCC1 (stereo not drawn),-9,-4,-2,2,1,·
O=c1[nH]c2c(s1)C=Nc1ccccc1N2,-10,20,7,69*,-4,85*
C[n+]1c2cc(N)ccc2cc2ccc(N)cc21,·,·,·,147*,25*!,142*
COc1ccc(CCNC(=O)c2cnn3c(C(F)F)cc(C)nc23)cc1OC,-6,3,-1,30*,0,0
O=C1C2C3C=CC(C4CC34)C2C(=O)N1Cc1ccccc1 (stereo not drawn),-1,-3,-17,2,3,·
S=C(Nc1cccc(Cl)c1)OCCN1CCCC12CCC(c1ccccc1)CC2 (stereo not drawn),·,·,·,44*,-5,58*
Cc1cccc(N2CCN(C(=O)c3ccc4ncsc4c3)CC2)c1C,2,·,·,38*,0,1
COc1ccc(Cl)cc1NC(=O)CSc1sc2c(O)cc(=O)[nH]c2c1C#N,·,-6,-13,29*,-56,3
S=C(Nc1ccccn1)c1ccccn1,1,12,0,32*,0,8
O=C(NCc1ccc(Cl)cc1)c1ccc(Cn2cc(C(F)(F)F)ccc2=O)cc1,-7,3,-2,72*,-2,64*
CC(=O)NC1C(=O)N=C(SCC(=O)Nc2ccc(C(F)(F)F)cc2Cl)NC1=O (stereo not drawn),-1,-23,0,38*,2,19
SMILES,RBBP9 inh,GSTO1 inh,PAD4 inh,PRMT1 inh,SIAE primary,PRMT1 inh conf
CC1Sc2ccc(Cl)cc2-c2nc(N)ncc21 (stereo not drawn),-7,-5,4,7,-2,·
CC(=O)Nc1ccc(NC(=O)COC(=O)c2ccccc2SCC(=O)N2CCCC2)cc1,·,4,0,29*,6,24*
CCN(CC)S(=O)(=O)c1cccc(C(=O)N/N=C2\CC(=O)CC(C)(C)C2)c1,1,1,-3,17,2,·
Cc1cc(C)c2c(=O)n(CC(=O)Nc3ccc(Br)c(C)c3)sc2n1,10,4,-2,93*,1,97*
Cn1cc(Br)c(NC(=O)/C=C/C(=O)O)n1,-3,5,4,36*,4,4
CN1CCN(C(=S)C(=O)Nc2ccc(Br)cc2)CC1,-4,4,4,72*,-4,72*
O=C(c1ccc([N+](=O)[O-])cc1)N1CCCC1,-4,11,1,7,-5,·
Cc1ccc(NS(=O)(=O)c2ccccc2Cl)c2c1CC(C)(C)O2,-13,-5,-5,1,-1,·
COc1ccc(CC(=O)OCC(=O)Nc2ccc3c(c2)OCO3)cc1OC,-5,-2,-7,-1,-6,·
CCNc1nc(SCC(N)=O)nc2sc3c(c12)CCN(C)C3,·,·,·,61*,2,16
CC(=O)c1cccc(-n2c(CCC(=O)O)ccc2-c2ccccc2)c1,·,-5,-13,16,4,·
Cc1ccc(C2CC(=O)Oc3cc(C)cc(C)c32)cc1 (stereo not drawn),·,·,-6,1,-4,·
COc1ccc(Cn2nnnc2C(c2cccs2)N2CCN(c3ccccc3)CC2)cc1 (stereo not drawn),7,2,-4,-2,-3,·
Cc1sc(C(C2C(=O)CC(C)(C)CC2=O)C2C(=O)CC(C)(C)CC2=O)cc1[N+](=O)[O-],-2,16,2,26*,7,45*
Cc1ccccc1-c1cnc(C(O)c2ccc(Cl)cc2C)[nH]1 (stereo not drawn),·,·,·,-5,3,·
Cc1ccc(NS(=O)(=O)c2ccc(CCC(=O)NCc3ccccn3)cc2)cc1,4,7,0,-2,-8,·
CCOC(=O)C1=C(C)Nc2ccc(C)cc2S1,7,5,5,42*,9,14
CC[n+]1c(/C=C(/C)SC)sc2ccccc21,1,7,-2,96*,2,24*
Cn1c(=O)[nH]c(=O)c2c1nc(SCC(=O)O)n2CCc1ccccc1,-6,-2,-1,26*,8,5
COc1ccc(C2C3=C(N=C4SCC(=O)N42)c2ccccc2CC3)cc1OC (stereo not drawn),-10,3,10,54*,-5,19
CCC(CO)Oc1cc(NCc2ccc(C(=O)O)cc2)c2ncn(C(C)C)c2c1 (stereo not drawn),·,·,-4,-2,0,·
COc1cccc(/C=N/n2c(COc3ccccc3)n[nH]c2=S)c1O,·,17,-5,-1,-5,·
Oc1ccc(CNc2ccccc2C(F)(F)F)c2cccnc12,·,·,·,47*,4,33*
COc1ccc(S(=O)(=O)/N=C2/NC(=O)/C(=C\c3ccco3)S2)cc1,-5,13,-6,30*,-18,16
Cc1ccc(/C=N/N2CCN(Cc3ccc(Cl)cc3)CC2)o1,-9,-4,-1,42*,-1,-7
CC(=O)OCCn1c(C)[n+](CCOC(C)=O)c2cc(Cl)c(Cl)cc21,-9,6,-5,2,6,·
